Laboratory results published in publication PMC3744103 (Molecular cancer therapeutics, 2013).
Where “and” joins values, the source holds several entries; their conditions need not be identical. Equal entries are not always repeated.

Legend:
[1] = test system: UMUC3 cells; test: Cell viability, ATPase activity assay; type: cell-based, human
How it was run: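 Cells exposed for 48 h to varying concentrations of test compound, with 0.1% DMSO as vehicle control. Viability read by an ATPase-based assay in three independent experiments. UMUC3 kept in DMEM with 10% FBS at 37 °C and 5% CO2. IC50 given with n=3.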

[2] = test system: RT4 cells; test: Cell viability, ATPase activity assay; type: cell-based, human; details: read-out: IC50, cell viability; RT4, ISO 5–60 μM, 48 h, n=3
[3] = test system: Cl41 cells; test: Cell viability, ATPase activity assay; type: cell-based, mouse; details: normal Cl41 cells, ISO 5–60 μM, 48 h
[4] = test system: UMUC3 cells; test: Cell morphology observation; type: cell-based, human; details: UMUC3, 20 μM ISO, 24 hours
[5] = test system: UMUC3 cells; test: Cell cycle and apoptosis analysis by flow cytometry; type: cell-based, human; details: UMUC3, 5 μM ISO; for cells in G0/G1 (growth arrest): control 47.58%
[6] = test system: UMUC3 cells; test: Anchorage-independent growth assay; type: cell-based, human; details: UMUC3 in soft agar, concentration-dependent, as low as 5 μM, P<0.01
How it was run: (§1)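 UMUC3 cells (DMEM, 10% FBS; stable GFP or GFP-Cyclin D1 transfectants made by co-transfection with pSuper vector) were seeded at 1×10^4 per well in 0.33% soft agar in 10% FBS BME, with or without test compound, over a 0.5% agar bottom layer. Vehicle was 0.1% DMSO. Cultures were kept at 37°C, 5% CO2 for 21 days. Colonies over 32 cells were counted by microscope as colonies per 10,000 seeded cells (mean±SD, 3 experiments).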

[7] = ISO pharmacokinetics in mouse serum, LC/MS/MS; type: in vivo, mice; details: for Caverage ± SD, serum ISO concentration: mouse serum, 150 mg/kg gastric gavage, n=3
How it was run: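 Male […] mice (20–25 g, 30 total) received 150 mg/kg by gastric gavage; three were killed per time point from 0.033 to 4 h. Serum (centrifuged 4000 rpm, 30 min; stored −20 °C) extracted with methanol, filtered 0.45 μm and run on LC/MS/MS: negative ESI, MRM, m/z 257.0/241.1, naringenin 271.1/151.1. Parameters derived by non-compartmental analysis.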

[8] = test system: Cyclin D1 protein expression in UMUC3 cells; test: Western blotting of Cyclin D1 and cell cycle regulators; type: cell-based, human
[9] = test system: Cyclin D1 protein expression in RT112 cells; test: Western blotting of Cyclin D1; type: cell-based, human
[10] = test system: Cyclin D1 protein expression in RT4 cells; test: Western blotting of Cyclin D1; type: cell-based, human; details: low grade RT4 cell line, 24h
[11] = test system: Cyclin D1 protein expression in Cl41 cells; test: Western blotting of Cyclin D1; type: cell-based, mouse; details: normal Cl41 cell line, 24h
[12] = test system: cyclin d1 mRNA in UMUC3 cells; test: Semiquantitative RT-PCR; type: cell-based, human; details: UMUC3, concentration- and time-dependent (24 h; 5 μM time course)
How it was run: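 UMUC3 cells treated with test compound at the indicated concentrations for 24 h, or at 5 μM for the indicated times. Total RNA isolated with TRIzol and reverse transcribed. Cyclin D1 mRNA measured by semiquantitative RT-PCR against GAPDH, with products run on 2% agarose and stained with ethidium bromide.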

[13] = test system: Cyclin D1 promoter transcriptional activity in UMUC3 cells; test: Cyclin D1 promoter-driven luciferase reporter assay; type: cell-based, human; details: ISO 5μM
How it was run: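 UMUC3 cells stably carrying a Cyclin D1 promoter-luciferase reporter were seeded at 1×10^4 per well and treated with 5 μM test compound at 80–90% confluence for the indicated times. Luciferase activity read on a microplate luminometer.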

[14] = test system: SP1-dependent transcriptional activity in UMUC3 cells; test: SP1 luciferase reporter assay; type: cell-based, human; details: UMUC3 stable reporter, ISO 5μM, P<0.01
How it was run: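 A reporter with three consensus SP1 sites was stably co-transfected with pRL-TK and pSuper into UMUC3 cells. Cells were seeded at 1×10^4 per well and, at 80–90% confluence, exposed to 5 μM test compound for various times. Lysis buffer was Tris-phosphate pH 7.8 with EDTA, Triton X-100 and glycerol. Dual-luciferase read-out gave relative SP1 activity (means±SE, three independent experiments).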

[15] = test system: SP1 protein expression in UMUC3 cells; test: Western blotting of cytoplasmic and nuclear extracts for transcription factors; type: cell-based, human; details: UMUC3, 5 μM ISO, 12 h
How it was run: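 UMUC3 cells in 10-cm dishes were treated with 0.1% DMSO or 5 μM test compound for 12 h. Cytoplasmic and nuclear fractions were prepared with a nuclear/cytosol fractionation kit and stored at −80°C. Immunoblots used an AP-conjugated secondary with ECF detection and GAPDH as loading control. Nuclear SP1 was quantified by scanning relative to C-Jun (n=3).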

[16] = test system: SP1 binding to Cyclin D1 promoter in UMUC3 cells; test: ChIP assay; type: cell-based, human; details: UMUC3, ISO 5 μM, 12 hours
How it was run: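 Chromatin immunoprecipitation (EZ-ChIP kit) on UMUC3 cells left untreated or given 5 μM test compound for 12 h. Precipitated DNA amplified by PCR with primers covering the SP1-binding region −92 to +27 of the human Cyclin D1 promoter.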

[17] = test system: UMUC3(GFP) cells; test: Cell cycle analysis by flow cytometry in stable transfectant; type: cell-based, human; details: ISO 24 h, control 62.74%
[18] = test system: UMUC3(GFP-Cyclin D1) cells; test: as above; type: cell-based, human; details: ISO 24 h, control 51.01%
[19] = test system: UMUC3 (GFP) and UMUC3 (GFP-Cyclin D1) cells; test: Anchorage-independent growth in soft agar, stable transfectants; type: cell-based, human; details: UMUC3 (GFP) vs UMUC3 (GFP-Cyclin D1) in soft agar
How it was run: as §1

[20] = test system: endogenous Cyclin D1 and exogenous GFP-Cyclin D1 in UMUC3 transfectants; test: Western blotting in stable transfectants; type: cell-based, human; details: ISO 24 h
How it was run: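 UMUC3 cells stably transfected with GFP or GFP-Cyclin D1 constructs were treated with test compound for 24 h. Cells were lysed in 10 mM Tris-HCl (pH 7.4), 1% SDS, 1 mM Na3VO4, and protein was quantified by DC assay. Blots were probed with primary antibodies and an AP-conjugated secondary, with ECF detection.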

[21] = test system: human bladder cancer cells; details: cited from earlier work
[22] = test system: bovine aortic smooth muscle cells (BASMCs); details: cited from earlier work
[23] = test system: cardiac hypertrophy; details: by anti-oxidative activity; cited from earlier work
[24] = mice, 150 mg/kg oral, non-compartmental model

COc1cc(/C=C/c2cc(O)cc(O)c2)ccc1O [ISO, Isorhapontigenin]
cell proliferation ([1]; UMUC3, 5 μM ISO): inhibition of cell proliferation
IC50 ([1]; read-out: IC50, cell viability, UMUC3, ISO 5–60 μM, 48 h, n=3): 22.4 ± 3.3 µM
IC50 [2]: 38.6 ± 2.9 µM
cell viability [3]: no obvious reduction of cell viability
morphologic changes [4]: shrinkage, rounding, detachment and membrane blebbing
apoptotic cells [5]: did not induce any increases of apoptotic cells
cells in G0/G1 (growth arrest) ([5]; 12h): 57.98%
cells in G0/G1 (growth arrest) ([5]; 24h): 62.62%
anchorage-independent growth [6]: markedly inhibited anchorage-independent growth
AUC(0-t) [7, 24]: 6090 ± 2810 ng·h/mL
AUC(0-∞) [7, 24]: 6100 ± 2800 ng·h/mL
CLz/F, apparent clearance [7, 24]: 462 ± 172 mL/min/kg
MRT(0-t), mean residence time [7, 24]: 0.70 ± 0.20 h
t1/2z, terminal half-life ([7]; mice, 150 mg/kg oral, non-compartmental model, 150 mg/kg): 1.7 h and 1.72 ± 0.27 h
Caverage ± SD, serum ISO concentration ([7]; 0.033 h): 6800 ± 2100 ng/mL
Caverage ± SD, serum ISO concentration ([7]; 0.083 h): 10740 ± 3520 ng/mL
Caverage ± SD, serum ISO concentration ([7]; 0.170 h): 12350 ± 4790 ng/mL
Caverage ± SD, serum ISO concentration ([7]; 0.250 h): 9230 ± 4840 ng/mL
Caverage ± SD, serum ISO concentration ([7]; 0.500 h): 6220 ± 3600 ng/mL
Caverage ± SD, serum ISO concentration ([7]; 0.750 h): 830 ± 800 ng/mL
Caverage ± SD, serum ISO concentration ([7]; 1.000 h): 290 ± 240 ng/mL
Caverage ± SD, serum ISO concentration ([7]; 1.500 h): 280 ± 140 ng/mL
Caverage ± SD, serum ISO concentration ([7]; 2.000 h): 170 ± 120 ng/mL
Caverage ± SD, serum ISO concentration ([7]; 4.000 h): 30 ± 10 ng/mL
earliest time of significant reduction of Cyclin D1 expression ([8]; UMUC3, 5 μM ISO): 6 h
Cyclin B1 expression ([8]; UMUC3, 5 μM ISO, 24 h): slightly reduced
expression of Cyclin A, Cyclin E, Cyclin B1, CDK4, CDK6, P53, P27, P21 ([8]; UMUC3, different concentrations of ISO, 24 hours): did not show observable inhibition
Cyclin D1 protein expression ([8]; UMUC3, different concentrations of ISO, 24 hours, vs DMSO): concentration-dependent reduction of Cyclin D1 protein expression
earliest time of significant reduction of Cyclin D1 expression ([9]; RT112, 5 μM ISO): 6 h
Cyclin D1 expression ([9]; high grade RT112 cell line, 24h): markedly inhibition of Cyclin D1 expression
Cyclin D1 expression [10]: slight inhibition
Cyclin D1 expression [11]: marginal induction of Cyclin D1
cyclin d1 mRNA [12]: marked reduction of cyclin d1 mRNA
Cyclin D1 transcription, SP1 mutant reporter ([13]; UMUC3/SP1mut-Cyclin D1-Luc transfectant): did not shown a significant inhibition of Cyclin D1 transcription
Cyclin D1 transcription, WT reporter ([13]; UMUC3/WT Cyclin D1-Luc transfectant): inhibited Cyclin D1 transcription
Cyclin D1 promoter transcriptional activity ([13]; UMUC3 stable reporter, time-dependent, P<0.01): marked inhibition of Cyclin D1 promoter transcriptional activity
SP1-dependent transcriptional activity [14]: dramatically inhibition of SP1-dependent transcriptional activity
SP1 protein expression [15]: only downregulated SP1 protein expression
expression, activation or nuclear translocation of C-FOS, P-C-JUN(ser 73), P-C-JUN(ser63), C-JUN, HSF-1, P-ATFII, P-NF-κB p65, NF-κB p65 [15]: did not show any observable inhibition
SP1 binding to Cyclin D1 promoter region −92~+27 [16]: this binding was impaired
cells in G0/G1 (growth arrest) [17]: 74.60%
cells in G0/G1 (growth arrest) [18]: 54.61%
inhibition of anchorage-independent growth [19]: reversed by ectopic expression of GFP-Cyclin D1
endogenous Cyclin D1 vs exogenous GFP-Cyclin D1 protein expression [20]: only downregulated endogenous Cyclin D1 protein expression
apoptosis ([21]; UMUC3 and other invasive BC cells, 20μM): induced apoptosis
cytotoxic effect ([21]; human bladder cancer cell lines, concentration lower than 20 μM): do not show cytotoxic effect
anchorage-independent growth ([21]; human bladder cancer cells, 20~60 μM): significant inhibitory effect on anchorage-independent growth
oxLDL-induced proliferation and mitogenesis [22]: inhibitory effect
cardiac hypertrophy [23]: inhibits cardiac hypertrophy
